ABHD5-PLIN5 inh – inhibitors of human ABHD5-perilipin-5 interaction. Split G. princeps luciferase complementation, luminescence, 4 h. inhibition, % at 4 µM. 360,000 compounds, 0.78% hits;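 active = inhibition above the mean inhibition across every tested compound plus 3 SD, cut at about 22% in these data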;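 also: 0% = DMSO only wells and the 100% control is not disclosed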
Target sequence (Q00G26 whole entry, looked up): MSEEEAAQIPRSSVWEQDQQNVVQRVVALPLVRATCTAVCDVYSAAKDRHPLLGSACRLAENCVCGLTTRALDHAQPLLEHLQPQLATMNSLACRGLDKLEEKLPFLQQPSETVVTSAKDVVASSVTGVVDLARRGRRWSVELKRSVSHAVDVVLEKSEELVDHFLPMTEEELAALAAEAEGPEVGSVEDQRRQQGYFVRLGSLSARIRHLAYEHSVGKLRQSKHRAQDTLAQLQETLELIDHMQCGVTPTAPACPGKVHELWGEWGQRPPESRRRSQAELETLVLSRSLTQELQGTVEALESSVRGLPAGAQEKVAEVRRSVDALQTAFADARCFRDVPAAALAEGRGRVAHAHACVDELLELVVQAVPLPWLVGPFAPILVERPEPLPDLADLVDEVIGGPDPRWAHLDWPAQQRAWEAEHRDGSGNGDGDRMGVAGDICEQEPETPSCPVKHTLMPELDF
Target sequence (Q8WTS1 whole entry, looked up): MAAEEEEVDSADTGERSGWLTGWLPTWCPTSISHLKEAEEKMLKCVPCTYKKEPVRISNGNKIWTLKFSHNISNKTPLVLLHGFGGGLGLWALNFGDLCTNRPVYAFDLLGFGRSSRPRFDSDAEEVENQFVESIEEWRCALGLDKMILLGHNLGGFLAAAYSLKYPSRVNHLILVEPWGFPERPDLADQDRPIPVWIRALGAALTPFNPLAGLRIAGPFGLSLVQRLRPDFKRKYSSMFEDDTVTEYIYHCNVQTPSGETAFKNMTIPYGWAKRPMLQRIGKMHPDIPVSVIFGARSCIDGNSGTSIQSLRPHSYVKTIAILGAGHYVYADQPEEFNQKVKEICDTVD
Rin1-Abl PPI inh – inhibitors of human Rin1-Abl protein interaction. P00519+Q13671. TR-FRET Rin1/Abl binding, biochemical. inhibition, % at 7.35 µM. 360,000 compounds, 0.4% hits; in the data active = inhibition above about 5%, passing the limit was not always enough
NadD inh – inhibitors of Staphylococcus aureus NadD. purified NadD enzyme, colorimetric absorbance read-out. inhibition, % at 20 µM. 360,000 compounds, 0.78% hits; in the data active = inhibition above about 26%
XiGFP reactiv – activators of X-chromosome reactivation in mouse fibroblasts; XiGFP mouse fibroblasts, % GFP-positive cells imaging, 3 d; cells co-treated with 5-aza-dC sensitizer; scaled so ellipticine positive control = 100%; activation, % at 7.58 µM; 360,000 compounds, 0.055% hits; AID 743238;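 active = mean normalized replicate activation at least 10% and every replicate at or above 10%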;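 also: 0% = median of on-plate neutral control wells and 100% = ellipticine 6 µM median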
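Assay system: SV40-immortalized XiGFP fibroblast cells, line 68-5-11; buffer or medium: DMEM plus 5-aza-dC sensitizer; compound: one concentration, pinned; timing: compounds 3 days, fix/stain 15 min at room temperature; benchmarks: positive control ellipticine, 6 µM final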
Rpn11 block – Rpn11 (human) deubiquitinase inhibition; O00487; human 26S proteasome, Ub4-pepOG fluorescence polarization; 20S core pre-blocked with epoxomicin; inhibition, % at 20 µM; 360,000 compounds, 0.59% hits;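 active = inhibition at 20 µM, scaled to each plate's controls, above about 33%, limit read from the data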
NadD conf – NadD (S. aureus) inhibition, single concentration confirmation | shares compounds with NadD inh | purified S. aureus NadD, colorimetric enzyme assay | inhibition, % at 20 µM | 2,000 compounds, 13% hits; in the data active = inhibition mostly above about 42%, no sharp cut-off; inactive = mostly below about 42%
The depositor's hits bear a star; / = no result shown; ! = a repeat was not active. A selection: hits, their analogues and other compounds. The true share with any hit is near 1.9%.

SMILES | ABHD5-PLIN5 inh | Rin1-Abl PPI inh | NadD inh | XiGFP reactiv | Rpn11 block | NadD conf
Cc1ccc(Sc2c(C)[nH]n(C(C)(C)C)c2=O)cc1 | -6 | -4 | -2 | / | -9 | /
Clc1ccccc1-c1ccc(/C=N/Nc2nncc(-c3ccccc3)n2)o1 | -2 | 1 | 32* | 0 | 2 | 10
Cc1cccc(N2CC(C(=O)Nc3nnc(SCC(=O)Nc4cc(C)on4)s3)CC2=O)c1 (stereo unspecified) | 0 | 1 | 74* | 0 | 17 | 0
CC(C)C[C@@H](CN1CCC[C@@H]1CN1C(=S)NC[C@@H]1Cc1ccc(O)cc1)N1C[C@H](Cc2ccc(O)cc2)N(CC2CCCCCC2)C1=S | 7 | 2 | 44* | 0 | -1 | 28
CC(C)C[C@H]1CN([C@@H](Cc2ccccc2)CN2CCC[C@H]2CN2C(=O)C(=O)NC[C@@H]2Cc2ccc(O)cc2)C(=O)C(=O)N1CC1CCCCC1 | 0 | / | 31* | 0 | / | 40
COc1ccc2c3c([nH]c2c1)[C@@H](CO)N(Cc1nccs1)CC31CCN(Cc2nccs2)CC1 | / | / | / | 0 | / | /
O=C(c1ccccn1)N1CC2(C1)[C@@H](c1ccccc1)[C@@H](CO)N2C(=O)CC1CC1 | / | / | / | 0 | / | /
O=C(N/N=C/c1ccncc1)c1cccc(N/N=C/c2ccncc2)c1 | 7 | -2 | 5 | 0 | 1 | /
C[C@@H]1CN([C@H](C)CO)C(=O)c2cc(NC(=O)CCCN(C)C)ccc2O[C@@H]1CN(C)Cc1ccc2c(c1)OCO2 | / | / | / | 0 | / | /
N#C/C(=C\Nc1ccc2cn[nH]c2c1)c1nc(-c2ccc(Cl)cc2)cs1 | -7 | 0 | 40* | 0 | 39 | 3
O=C(Nc1nc(-c2ccccn2)cs1)c1ncc(Cl)c(Cl)c1Cl | 2 | 1 | 36* | / | 13 | 5
O=[N+]([O-])c1ccc2c(c1)C(N1CCN(CCO)CC1)Cc1ccc(F)cc1S2 (stereo unspecified) | 8 | -1 | -10 | 0 | 1 | /
COc1ccc(NC(=O)Nc2ccc3c(c2)CC(=O)N([C@@H](C)CO)C[C@H](C)[C@@H](CN(C)S(=O)(=O)c2ccc(F)cc2)O3)cc1 | / | / | / | -1 | / | /
O=C(Nc1ccc2nc(-c3ccco3)c(-c3ccco3)nc2c1)N1CCN(c2ccccn2)CC1 | 20 | -1 | 49* | 1 | -52 | 49*
C[C@@H]1CN([C@H](C)CO)C(=O)c2cc(NC(=O)Cn3cnnn3)ccc2O[C@H]1CN(C)S(=O)(=O)c1ccc(Cl)cc1 | / | / | / | 0 | / | /
Cc1c(/C=N/NC(=O)CNc2ccccc2)c2ccccn2c1C(=O)c1ccc(Cl)cc1 | 1 | 1 | 36* | 0 | 20 | 17
FC(F)(F)c1ccccc1Cc1c(-c2ccc(Cl)cc2)nc2c3ccccc3ccn12 | -12 | / | 33* | 0 | / | 9
C[C@H]1CN([C@@H](C)CO)C(=O)c2ccccc2-c2ccccc2CO[C@@H]1CN(C)S(C)(=O)=O | / | / | / | 0 | / | /
Clc1ccc2nc(-c3ccco3)c(Cc3ccsc3)n2c1 | 49* | 0 | 34* | 0 | 2 | 18
O=C(N/N=C/c1ccc([N+](=O)[O-])o1)c1cn(-c2ccccc2)nc1-c1ccc(Cl)cc1 | 4 | -2 | 36* | 0 | -8 | 1
C[C@H](CO)N1C[C@H](C)[C@@H](CN(C)Cc2ccc3c(c2)OCO3)Oc2ccc(NC(=O)Cc3ccccc3)cc2CC1=O | / | / | / | 0 | / | /
O=C1N[C@@H](Cc2ccccc2)C(=O)N2[C@H]1C[C@]1([C@]34C[C@H]5C(=O)N[C@@H](Cc6ccccc6)C(=O)N5[C@H]3N(S(=O)(=O)c3ccccc3)c3ccccc34)c3ccccc3N(S(=O)(=O)c3ccccc3)[C@H]21 | 21 | 5 | 38* | 0 | -8 | 45
Cc1nn(-c2ccccc2)c(C)c1C(=O)OCC(=O)Nc1ccccc1 | -4 | 2 | -6 | 0 | 3 | /
CC(NC(=O)c1c(N)[nH]c(C(=O)c2ccccc2)c1-c1ccccc1Br)c1cccc2ccccc12 (stereo unspecified) | -13 | / | 35* | 0 | / | 37
O=C(CN1CCN(c2nc(-c3ccccc3)cs2)CC1)NNC(=O)c1ccc(Br)cc1 | -2 | -4 | -6 | / | -8 | /
SMILES | ABHD5-PLIN5 inh | Rin1-Abl PPI inh | NadD inh | XiGFP reactiv | Rpn11 block | NadD conf
CCC(=O)N1C[C@H](C)[C@H](OC)CN(C)C(=O)c2cc(NC(=O)CC(F)(F)F)ccc2OC[C@H]1C | / | / | / | 0 | / | /
COc1ccc2c3c(n(C)c2c1)[C@H](CO)N(C(=O)CN1CCOCC1)CC31CCN(C(=O)CC2CC2)CC1 | / | / | / | 1 | / | /
Cc1noc(C)c1NC(=O)Nc1ccc2c(c1)C(=O)N([C@H](C)CO)C[C@@H](C)[C@@H](CN(C)S(=O)(=O)c1ccccc1)O2 | / | / | / | 0 | / | /
COc1cc2c(cc1N/C=C(\C#N)c1nc(-c3ccccc3)cs1)oc1ccccc12 | 2 | -1 | 16 | 0 | 21 | /
COc1cccc(C(=O)Nc2ccc3c(c2)OC[C@@H](C)N(C(=O)C2CC2)C[C@@H](C)[C@H](OC)CN(C)C3=O)c1 | / | / | / | 0 | / | /
COc1cccc2cc(/C(C)=N/Nc3nc(-c4cc(C)ccc4C)cs3)c(=O)oc12 | 4 | 5 | 34* | / | 14 | 20
COc1ccc2c3c([nH]c2c1)[C@@H](CO)N(Cc1ccccc1)CC31CCN(C(=O)Nc2cccc(F)c2)CC1 | / | / | / | 0 | / | /
O=c1c2ccccc2ncn1Cc1ccc(Cl)cc1 | 3 | -3 | 3 | / | -1 | /
Fc1cc(NC(=S)NCc2ccc(CNC(=S)Nc3ccc(Cl)c(F)c3)cc2)ccc1Cl | -3 | 0 | 36* | 0 | 5 | 39
O=C1c2ccccc2NC(c2ccc(-c3ccc(Br)cc3)o2)N1O (stereo unspecified) | 2 | -3 | 12 | / | -3 | /
COc1ccccc1OCC(=O)Nc1ccc(N2CCCCC2)cc1 | 0 | -2 | -3 | 0 | 30 | /
O=C(Cc1ccccc1Cl)Nc1ccc(S(=O)(=O)Nc2nccs2)cc1 | -2 | -2 | -2 | 0 | 0 | /
O=C(O)CSc1c(-c2ccccc2)c2cc(Cl)ccc2[nH]c1=O | 0 | 0 | -3 | 0 | -9 | /
C[C@H](C(=O)N(C)C[C@H]1OCc2ccccc2-c2ccccc2C(=O)N([C@H](C)CO)C[C@@H]1C)c1ccccc1 | / | / | / | -1 | / | /
O=C(N/N=C/c1ccc(F)cc1)c1cc(-c2ccco2)nc2ccccc12 | 3 | 1 | 45* | / | 27 | 81*
COc1ccc(C(CC(=O)c2ccc(C)cc2)Sc2ccccc2N)cc1 (stereo unspecified) | -4 | -1 | 14 | 0 | -1 | /
CC(C)Nc1nc(NCCN2CCCC2)c2sc(-c3ccccc3)cc2n1 | 8 | -3 | 34* | 0 | 1 | -21
NC(=S)NNc1cccc2cccnc12 | -1 | -2 | 34* | 0 | 13 | 18
COc1ccccc1CN(C)C[C@@H]1OCc2ccccc2-c2c(n(C)c3ccccc23)C(=O)N([C@H](C)CO)C[C@H]1C | / | / | / | 0 | / | /
